Measured values from PubChem BioAssay.
The source made the active and inactive calls.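 How the source made its calls, unless noted: active means viability at or under a set limit in both replicates, limit being median viability minus 3 SD (cut at about 48% in these data, passing the limit was not always enough); inconclusive means at or under the limit in just one replicate; inactive means at or above the limit in both replicates.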

Assays:
[1] = SK-BR-3 cell growth inhibitors, pilot screen, 24 h, human (AID 572;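 active means viability at or below 10% of carrier control in both of two separate runs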;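 further: compound exposure lasted between 18 and 24 h rather than exactly 24 h; 100% = carrier-treated control wells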); details: SK-BR-3 viability, CellTiter-Glo luminescence, at 10 µM, stronger effect = lower value
[2] = HUVEC growth inhibition – cell-based, human, primary screen (AID 575;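 active means viability at or below 30% in both replicate assays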;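 further: 100% = median of untreated cell wells with 0.1% DMSO on each plate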); details: HUVEC proliferation, CellTiter-Glo luminescence, 72 h; at 10 µM; stronger effect = lower value
Summary of the method: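 Test system: HUVEC primary cells. Quantity: 1250 endothelial cells in each well. Dosing: single-point 10 µM, DMSO 0.1% final. Incubation: 72 h treatment at 37 °C. Measured by: CTG luminescence. Control set: DMSO cell controls and MePR drug controls. Plate: collagen-coated 384-well format.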

[3] = growth inhibitors of H69AR lung tumor, primary screen, human, duplicate replicates (AID 580); details: H69AR lung tumor cells viability, ATP luminescence, 72 h; at 10 µM; stronger effect = lower value;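 further: 100% = mean luminescence of untreated wells and 0% = no signal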
[4] = reversal of MRP1-mediated doxorubicin resistance, pilot screen, H69AR cells, doxorubicin co-treatment (AID 601;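 active means viability loss from added drug above about 55%, and viability with drug at most 40%, in both replicates, limit read from the data, passing the limit was not always enough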); details: CellTiter-Glo, 72 h, at 10 µM; for differential viability (reversal): stronger effect = higher value
[5] = 384-well plate pilot, post-Golgi transport modulator project, inhibition of yeast transport mutant growth (AID 636; in the data active means inhibition above about 31%); details: absorbance 615 nm, about 18 h, stronger effect = higher value
[6] = growth suppression of yeast trafficking mutant, preliminary HTS, modulators of trafficking downstream of Golgi apparatus project, 1536-format plate, OD 615 nm (AID 637; in the data active means inhibition above about 30%); details: yeast transport mutant growth, absorbance 615 nm, 18 h; stronger effect = higher value
[7] = H69AR cells + 2 uM doxorubicin, measured here: viability with 2 uM doxorubicin, stronger effect = lower value
[8] = H69AR cells, compound alone cytotoxicity

In the case of `O=C(CN(C1CCCCC1)S(=O)(=O)c1ccccc1)NCc1cccnc1`, the viability [1] is reported as 83% (inactive), the viability [2] is reported as 103% (inactive) and the viability [3] is reported as 96% (inactive). For the same compound, the differential viability (reversal) ([4]; H69AR cells + 2 uM doxorubicin) was 3.4% (inactive), the viability [4, 7] was 92.6% and the viability [4, 8] was 96%. The inhibition [5] was -6.76% (inactive) and the inhibition [6] was -0.55% (inactive).

With `Cc1ccc(S(=O)(=O)NC(=O)NN2CCCCCC2)cc1` the viability [1] was 112% (inactive), the viability [2] was 81.1% (inactive) and the viability [3] was 114% (inactive). The differential viability (reversal) ([4]; H69AR cells + 2 uM doxorubicin) was 14% (inactive), the viability [4, 7] was 100% and the viability [4, 8] was 114%. The inhibition [5] was -3.38% (inactive) and the inhibition [6] was 4.17% (inactive).

In the case of `COc1ccccc1-c1nnc(NC(=O)c2ccc(S(=O)(=O)N(C)Cc3ccccc3)cc2)o1`, the viability [1] is reported as 85% (inactive), the viability [2] is reported as 23.9% (active) and the viability [3] is reported as 19.2% (active). For the same compound, the differential viability (reversal) ([4]; H69AR cells + 2 uM doxorubicin) was -25.1% (inactive), the viability [4, 7] was 44.3% and the viability [4, 8] was 19.2%. For the same compound, the inhibition [5] was 1.3% (inactive) and the inhibition [6] was 6.56% (inactive).

With `COc1ccc(C(O)C(CN2CCOCC2)c2ccccc2)cc1F` (configuration not stated) the viability [1] was 107% (inactive), the viability [2] was 109% (inactive) and the viability [3] was 103% (inactive). The differential viability (reversal) ([4]; H69AR cells + 2 uM doxorubicin) was 4.89% (inactive), the viability [4, 7] was 97.8% and the viability [4, 8] was 103%. For the same compound, the inhibition [5] was -0.26% (inactive) and the inhibition [6] was 1.64% (inactive).

With `CCCC(=O)Nc1nnc(CC(=O)N2CCCC2)s1` the viability [1] was 90% (inactive), the viability [2] was 113% (inactive) and the viability [3] was 96.9% (inactive). The differential viability (reversal) ([4]; H69AR cells + 2 uM doxorubicin) was 7.37% (inactive), the viability [4, 7] was 89.5% and the viability [4, 8] was 96.9%. The inhibition [5] was -9.73% (inactive) and the inhibition [6] was -5.27% (inactive).

In the case of `CCOC(=O)c1ccc(NC(=O)N2CCN(Cc3cccc(F)c3)CC2)cc1`, the viability [1] is reported as 91% (inactive), the viability [2] is reported as 105% (inactive) and the viability [3] is reported as 84.4% (inactive). The differential viability (reversal) ([4]; H69AR cells + 2 uM doxorubicin) was -9.16% (inactive), the viability [4, 7] was 93.6% and the viability [4, 8] was 84.4%. The inhibition [5] was -5.21% (inactive) and the inhibition [6] was 0.91% (inactive).

With `Cc1ccc(C)c(-n2nnnc2SCC(=O)NCCC2=CCCCC2)c1` the viability [1] was 91% (inactive), the viability [2] was 73.5% (inactive) and the viability [3] was 93.2% (inactive). The differential viability (reversal) ([4]; H69AR cells + 2 uM doxorubicin) was -11.3% (inactive), the viability [4, 7] was 105% and the viability [4, 8] was 93.2%. For the same compound, the inhibition [5] was -4.66% (inactive) and the inhibition [6] was 2.36% (inactive).

In the case of `CN(C)c1nc(N(C)C)nc(N(C)C)n1`, the viability [1] is reported as 95% (inactive), the viability [2] is reported as 106% (inactive) and the viability [3] is reported as 96.8% (inactive). The differential viability (reversal) ([4]; H69AR cells + 2 uM doxorubicin) was -2.79% (inactive), the viability [4, 7] was 99.6% and the viability [4, 8] was 96.8%. The inhibition [5] was -1.69% (inactive) and the inhibition [6] was -2.67% (inactive).

In the case of `COc1cc(C2Oc3cc(C4Oc5cc(O)cc(O)c5C(=O)C4O)ccc3OC2CO)ccc1O` (configuration not stated), the viability [1] is reported as 106% (inactive), the viability [2] is reported as 85.7% (inactive) and the viability [3] is reported as 97.4% (inactive). The differential viability (reversal) ([4]; H69AR cells + 2 uM doxorubicin) was 4.15% (inactive), the viability [4, 7] was 93.2% and the viability [4, 8] was 97.4%. For the same compound, the inhibition [5] was 1.3% (inactive) and the inhibition [6] was -3.5% (inactive).
